Source: publication PMC3079392 (The Biochemical journal, 2008)
“Also recorded” adds a separate entry of the source. Like-named read-outs stand apart in the source and are kept apart here.

Assays:
110δ = conditions: cited from earlier work
breast cancer cell lines [1] = assay: Flow cytometry DNA content with nocodazole protocol; assay type: cell-based
phospho-S6 (Ser-235,236) = assay: Western blot of phospho-S6; assay type: cell-based; conditions: 1 h
Method in brief: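 Cells in 6-well plates (80% confluence) exposed to test compound at 0.5, 1 or 10 μM for 1 h, then scraped into NP40 lysis buffer with phosphatase and protease inhibitors. Detected by HRP secondary and ECL; bands quantified densitometrically.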

[2] = test system: PKB/Akt (S473) and S6 (S235,236) phosphorylation; assay: Western blot of PI3K signaling; assay type: cell-based; conditions: for Temporal inhibition of PKB/Akt and S6 phosphorylation: 1 μM, 1, 6 and 24 h
phospho-S6 = assay: Phospho-S6 immunofluorescence, Cellomics arrayscan; assay type: cell-based; conditions: 1 μM; for S6 phosphorylation following treatment: Hs578t cells, up to 24 h; for Inhibition of S6 phosphorylation by immunofluorescence: 1 h
Method in brief: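 Cells in 96-well plates; SKBr3 treated 18 h after plating with 1 μM test compound for 1 or 24 h, Hs578t for 24 h. Fixed in 4% paraformaldehyde 15 min, permeabilized in 0.2% Triton X-100 5 min, then blocked in 1% BSA 20 min. Anti-phospho-S6 1 h, fluorescent secondary 1 h, Hoechst. Cytoplasmic intensity (Hoechst-defined nuclear ring) measured on Cellomics ArrayScan, averaged over 200 cells; secondary-only control.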

breast cancer cell lines [3] = assay: Cell number by counting Hoechst-stained nuclei; assay type: cell-based
Method in brief: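 Cells plated in 96-well dishes; test compound added the next day, with medium and fresh compound replaced every 24 h, for 48 h (or 1 μM for 24, 48 and 72 h). Cells then fixed and permeabilized, and nuclei stained with Hoechst. Nuclei counted on a Cellomics ArrayScan reader.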

breast cancer cell lines [4] = assay: Flow cytometry DNA content; assay type: cell-based; conditions: for Sub-G1 population (less than 2n DNA content): SKBR3 cells, 24 h; for Effects on DNA content: MCF10A, BT474, MDA-MB-231 and MDA-MB-468 cells
Method in brief: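 Cells in 6-well plates (80% confluence) treated with test compound: SKBr3 at several concentrations for 24 h; others at 1 μM for 24, 48 or 72 h with fresh compound every 24 h. Adherent plus floating cells pooled and fixed in 70% ethanol. Stained with propidium iodide 10 μg/ml plus RNase A 0.1 mg/ml; 10,000 cells analysed by flow cytometry. Sub-G1 scored as <2n DNA content.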

[5] = test system: phospho-PKB/Akt (Ser-473); assay: Western blot of phospho-PKB/Akt; assay type: cell-based; conditions: 1 h; for Inhibition of PKB/Akt phosphorylation: MDA-MB-468 and BT549 cells (PTEN mutant), 0.5, 1 and 10 μM; for Increase in PKB phosphorylation induced by siRNA to PTEN: MDA-MB-231 cells with PTEN siRNA, 1 μM
[6] = cited from earlier work
p110α/p85α = conditions: read-out: In-vitro IC50 p110α/p85α; cited from earlier work
p110δ/p85α = conditions: read-out: In-vitro IC50 p110δ/p85α; cited from earlier work
[7] = mutant Ras cell lines MDA-MB-231 and Hs578t, 1 μM PI3K inhibitor, 100 nM rapamycin, nocodazole protocol
[8] = MDA-MB-231 cells, 0.5, 1 and 10 μM
[9] = MCF10A, BT474, SKBR3, BT20, T47D, MCF7 and HS578t, 0.5, 1 and 10 μM, 1 h
[10] = MDA-MB-468 cells, 0.5 and 1 μM, 48 h
[11] = five other cell lines, 0.5 and 1 μM, 48 h
[12] = MDA-MB-468 cells (PTEN mutant), 1 μM, nocodazole 70 ng/ml

## Cc1ccccc1-n1c(Cn2cnc3c(N)ncnc32)nc2cccc(C)c2c1=O [IC87114]
110δ
  Selectivity for 110δ vs. all other PI3K family members: > 100 fold

## N#CC(=C(/N)Sc1ccccc1N)/C(C#N)=C(/N)Sc1ccccc1N [U0126]
Breast cancer cell lines [1]; all cell lines examined, 10 μM U0126, nocodazole protocol
  G1 arrest: caused a G1 arrest in all cell lines examined

## CO[C@H]1C[C@@H]2CC[C@@H](C)[C@@](O)(O2)C(=O)C(=O)N2CCCC[C@H]2C(=O)O[C@H]([C@H](C)C[C@@H]2CC[C@@H](O)[C@H](OC)C2)CC(=O)[C@H](C)/C=C(\C)[C@@H](O)[C@@H](OC)C(=O)[C@H](C)C[C@H](C)/C=C/C=C/C=C/1C [rapamycin]
phospho-S6 (Ser-235,236); WT Ras cell lines BT-474 and BT20
  Inhibition of S6 phosphorylation: sufficient to fully inhibit S6 phosphorylation
phospho-S6 (Ser-235,236); mutant Ras MDA-MD-231 cell line
  Inhibition of S6 phosphorylation: residual phosphorylation of S6
Breast cancer cell lines [1]; all cells expressing WT Ras, 100 nM rapamycin, nocodazole protocol
  G1 arrest: caused a G1 arrest (to varying degrees)
Breast cancer cell lines [1]; [7]
  G1 arrest: ineffective at causing a G1 arrest

## Cc1ccc([N+](=O)[O-])cc1S(=O)(=O)N(C)/N=C/c1cnc2ccc(Br)cn12 [PIK-75]
phospho-S6 (Ser-235,236); [8]
  Inhibition of S6 phosphorylation: still sensitive
[2]; BT549 cells
  Temporal inhibition of PKB/Akt and S6 phosphorylation: transient inhibition
[2]; [9]
  Inhibition of PKB/Akt and S6 phosphorylation: equipotent
[2]; T47D, MCF10A, BT20 cells
  Temporal inhibition of PKB/Akt and S6 phosphorylation: sustained
phospho-S6
  S6 phosphorylation following treatment: rapidly recovered to untreated levels
phospho-S6; SKBr3 cells, 1 and 24 h
  Duration of inhibition of S6 phosphorylation by immunofluorescence: sustained
phospho-S6; SKBr3 cells
  Inhibition of S6 phosphorylation by immunofluorescence: inhibit S6 phosphorylation
Breast cancer cell lines [3]; Hs578t cells, 48 h of treatment
  Effect on cell number: strongly inhibited cell number
Breast cancer cell lines [3]; eight cell lines, 1 μM, 24, 48 and 72 h
  Loss of cell number: greatest ability to induce loss of cell number
Breast cancer cell lines [4]; BT474 (rapid), MCF10A and MDA-MB-468 (delayed), 1 μM, 24, 48 and 72 h
  Sub-G1 population: induced a large sub-G1 population
Breast cancer cell lines [4]; MDA-MB-231 cells, 1 μM, 24, 48 and 72 h
  DNA content: strong accumulation of cells with a 4n DNA content
Breast cancer cell lines [4]
  Sub-G1 population (less than 2n DNA content): induced a significant sub-G1 population

## Cc1cc(C(C)Nc2ccccc2)c2oc(-c3ccncc3)cc(=O)c2c1 (stereo not shown) [TGX-286]
[5]
  Inhibition of PKB/Akt phosphorylation: able to inhibit the phosphorylation of PKB/Akt
[2]; [9]
  Inhibition of PKB/Akt and S6 phosphorylation: ineffective
phospho-S6; SKBr3 cells
  Inhibition of S6 phosphorylation by immunofluorescence: only a minimal inhibition
Breast cancer cell lines [3]; BT549 cells
  Effect on cell number: did not exhibit these responses to cell number
Breast cancer cell lines [3]; [10]
  Effect on cell number: dose-dependent reduction in cell number
Breast cancer cell lines [3]; [11]
  Effect on cell number: broadly unaffected
Breast cancer cell lines [4]; 1 μM, 24, 48 and 72 h
  Effects on DNA content: Neither PI-103, TGX-286 or PIK-108 showed strong effects
Breast cancer cell lines [1]; [12]
  G1 arrest: G1 arrest was uniquely observed

## O=c1cc(N2CCOCC2)oc2c(-c3ccccc3)cccc12 [LY294002]
[2]; all cell lines examined
  Inhibition of PI3K signaling: effective at inhibiting PI3K signaling in all cell lines examined
[6]; in vivo
  Toxicity when administered systemically in vivo: toxic when administered systemically in vivo

## Oc1cccc(-c2nc(N3CCOCC3)c3oc4ncccc4c3n2)c1 [PI-103]
[5]
  Increase in PKB phosphorylation induced by siRNA to PTEN: abrogated
phospho-S6 (Ser-235,236); [8]
  Inhibition of S6 phosphorylation: still sensitive
[2]
  Inhibition of PKB/Akt and S6 phosphorylation: equipotent; also recorded: more potent than PIK-75
phospho-S6
  S6 phosphorylation following treatment: remained inhibited
phospho-S6; SKBr3 cells
  Inhibition of S6 phosphorylation by immunofluorescence: inhibit S6 phosphorylation
Breast cancer cell lines [3]; BT549 and Hs578t cells, 1 μM
  Effect on cell number: resistant to cell number decreases
Breast cancer cell lines [4]; 1 μM, 24, 48 and 72 h
  Effects on DNA content: […]
Breast cancer cell lines [4]
  Sub-G1 population (less than 2n DNA content): did not induce such an effect
Breast cancer cell lines [1]; BT474 and MCF10A cells, 1 μM, nocodazole 70 ng/ml
  G1 arrest: induced a G1 arrest
Breast cancer cell lines [1]; MDA-MB-231 and MDA-MB-468 cells, 1 μM, nocodazole 70 ng/ml
  G1 arrest: not in MDA-MB-231 cells or in MDA-MB-468 cells
Breast cancer cell lines [1]; [7]
  G1 arrest: marked insensitivity
p110α/p85α
  IC50: […]
p110δ/p85α
  IC50: […]

## Cc1cc([C@H](C)Nc2ccccc2)c2oc(N3CCOCC3)cc(=O)c2c1 [PIK-108]
[5]
  Increase in PKB phosphorylation induced by siRNA to PTEN: abrogated
  Inhibition of PKB/Akt phosphorylation: able to inhibit the phosphorylation of PKB/Akt
[2]; [9]
  Inhibition of PKB/Akt and S6 phosphorylation: ineffective
phospho-S6; SKBr3 cells
  Inhibition of S6 phosphorylation by immunofluorescence: only a minimal inhibition
Breast cancer cell lines [3]; BT549 cells
  Effect on cell number: did not exhibit these responses to cell number
Breast cancer cell lines [3]; [10]
  Effect on cell number: dose-dependent reduction in cell number
Breast cancer cell lines [3]; [11]
  Effect on cell number: broadly unaffected
Breast cancer cell lines [4]; 1 μM, 24, 48 and 72 h
  Effects on DNA content: Neither PI-103, TGX-286 or PIK-108 showed strong effects
Breast cancer cell lines [1]; [12]
  G1 arrest: G1 arrest was uniquely observed; also recorded: partial G1 arrest

## Cc1ccc(-c2c(C(=O)CF)n(CCCO)c3ncnc(N)c23)cc1 [fmk]
Breast cancer cell lines [1]; MDA-MB-231 cells (Fig. 5C)
  Effect on cell cycle arrest: not sufficient to cause any effect on cell cycle arrest

## COC[C@H]1OC(=O)c2coc3c2[C@@]1(C)C1=C(C3=O)[C@@H]2CCC(=O)[C@@]2(C)C[C@H]1OC(C)=O [wortmannin]
[6]
  Toxicity when administered systemically in vivo: toxic when administered systemically in vivo
